Assay results taken from ChEMBL document CHEMBL1146622, “Synthesis and biological evaluation of a novel phenyl substituted sydnone series as potential antitumor agents” (2003).

Legend:
Type in all cases: functional, Homo sapiens
NCI-H460 = test: In vitro antitumor activity determined against NCI-H460 cells expressed as percent of growth of the treated cells compared to untreated cells; parameters: concentration or dose not given beside the values
How it was run: (§1)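 NCI 3-cell-line prescreen (MCF7 breast, NCI-H460 lung, SF-268 CNS). Cells inoculated and incubated in microtiter plates, then exposed to test agent at a single concentration for 48 h. Alamar blue end-point read-out. Value is percent growth of treated cells relative to untreated cells.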

SF-268 = test: In vitro antitumor activity determined against SF-268 cells expressed as percent of growth of the treated cells compared to untreated cells; parameters: concentration or dose not given beside the values; how it was run: as §1
MCF7S [1] = test: In vitro antitumor activity determined against MCF-7 cells (breast) expressed as percent of growth of the treated cells compared to untreated cells; how it was run: as §1
MCF7S [2] = test: In vitro antitumor activity determined against MCF-7 cells expressed as percent of growth of the treated cells compared to untreated cells; parameters: concentration or dose not given beside the values; how it was run: as §1

SMILES	Cell growth (NCI-H460) [%]	Cell growth (SF-268) [%]	Cell growth (MCF7S [1]) [%]	Cell growth (MCF7S [2]) [%]
O=[N+]([O-])c1cc(-[n+]2cc([O-])on2)ccc1Cl	91	9	44	–
O=[N+]([O-])c1cc(-[n+]2cc([O-])on2)ccc1N1CCC1	95	95	–	75
O=[N+]([O-])c1cc(-[n+]2cc([O-])on2)ccc1N1Cc2ccccc2C1	76	95	–	75
CCN(CC)c1ccc(-[n+]2cc([O-])on2)cc1[N+](=O)[O-]	92	95	–	85
O=[N+]([O-])c1cc(-[n+]2cc([O-])on2)ccc1F	0	0	–	0
O=[N+]([O-])c1cc(-[n+]2cc([O-])on2)ccc1N1CCc2ccccc21	87	96	–	82
